# Reference: ChEMBL document CHEMBL4325886, “Synthesis and SAR studies of novel benzodiazepinedione-based inhibitors of Clostridium difficile (C. difficile) toxin B (TcdB)” (Bioorg Med Chem Lett, 2018)
# Tests used:
# [1] = Metabolic stability in human liver microsomes assessed as parent compound remaining after 15 mins; format: ADME, Microsome; settings: read-out: Stability
# Toxin A = Toxin A (Clostridioides difficile, UniProt P16154); experiment: Inhibition of Clostridium difficile toxin A […] CHO cells assessed as reduction in caspase 3/7 activation pre-incubated for 1 hr before TcdA addition by luminescence based assay; format: cell-based
# Chain of Toxin A (P16154 whole entry, the tested form may be a part): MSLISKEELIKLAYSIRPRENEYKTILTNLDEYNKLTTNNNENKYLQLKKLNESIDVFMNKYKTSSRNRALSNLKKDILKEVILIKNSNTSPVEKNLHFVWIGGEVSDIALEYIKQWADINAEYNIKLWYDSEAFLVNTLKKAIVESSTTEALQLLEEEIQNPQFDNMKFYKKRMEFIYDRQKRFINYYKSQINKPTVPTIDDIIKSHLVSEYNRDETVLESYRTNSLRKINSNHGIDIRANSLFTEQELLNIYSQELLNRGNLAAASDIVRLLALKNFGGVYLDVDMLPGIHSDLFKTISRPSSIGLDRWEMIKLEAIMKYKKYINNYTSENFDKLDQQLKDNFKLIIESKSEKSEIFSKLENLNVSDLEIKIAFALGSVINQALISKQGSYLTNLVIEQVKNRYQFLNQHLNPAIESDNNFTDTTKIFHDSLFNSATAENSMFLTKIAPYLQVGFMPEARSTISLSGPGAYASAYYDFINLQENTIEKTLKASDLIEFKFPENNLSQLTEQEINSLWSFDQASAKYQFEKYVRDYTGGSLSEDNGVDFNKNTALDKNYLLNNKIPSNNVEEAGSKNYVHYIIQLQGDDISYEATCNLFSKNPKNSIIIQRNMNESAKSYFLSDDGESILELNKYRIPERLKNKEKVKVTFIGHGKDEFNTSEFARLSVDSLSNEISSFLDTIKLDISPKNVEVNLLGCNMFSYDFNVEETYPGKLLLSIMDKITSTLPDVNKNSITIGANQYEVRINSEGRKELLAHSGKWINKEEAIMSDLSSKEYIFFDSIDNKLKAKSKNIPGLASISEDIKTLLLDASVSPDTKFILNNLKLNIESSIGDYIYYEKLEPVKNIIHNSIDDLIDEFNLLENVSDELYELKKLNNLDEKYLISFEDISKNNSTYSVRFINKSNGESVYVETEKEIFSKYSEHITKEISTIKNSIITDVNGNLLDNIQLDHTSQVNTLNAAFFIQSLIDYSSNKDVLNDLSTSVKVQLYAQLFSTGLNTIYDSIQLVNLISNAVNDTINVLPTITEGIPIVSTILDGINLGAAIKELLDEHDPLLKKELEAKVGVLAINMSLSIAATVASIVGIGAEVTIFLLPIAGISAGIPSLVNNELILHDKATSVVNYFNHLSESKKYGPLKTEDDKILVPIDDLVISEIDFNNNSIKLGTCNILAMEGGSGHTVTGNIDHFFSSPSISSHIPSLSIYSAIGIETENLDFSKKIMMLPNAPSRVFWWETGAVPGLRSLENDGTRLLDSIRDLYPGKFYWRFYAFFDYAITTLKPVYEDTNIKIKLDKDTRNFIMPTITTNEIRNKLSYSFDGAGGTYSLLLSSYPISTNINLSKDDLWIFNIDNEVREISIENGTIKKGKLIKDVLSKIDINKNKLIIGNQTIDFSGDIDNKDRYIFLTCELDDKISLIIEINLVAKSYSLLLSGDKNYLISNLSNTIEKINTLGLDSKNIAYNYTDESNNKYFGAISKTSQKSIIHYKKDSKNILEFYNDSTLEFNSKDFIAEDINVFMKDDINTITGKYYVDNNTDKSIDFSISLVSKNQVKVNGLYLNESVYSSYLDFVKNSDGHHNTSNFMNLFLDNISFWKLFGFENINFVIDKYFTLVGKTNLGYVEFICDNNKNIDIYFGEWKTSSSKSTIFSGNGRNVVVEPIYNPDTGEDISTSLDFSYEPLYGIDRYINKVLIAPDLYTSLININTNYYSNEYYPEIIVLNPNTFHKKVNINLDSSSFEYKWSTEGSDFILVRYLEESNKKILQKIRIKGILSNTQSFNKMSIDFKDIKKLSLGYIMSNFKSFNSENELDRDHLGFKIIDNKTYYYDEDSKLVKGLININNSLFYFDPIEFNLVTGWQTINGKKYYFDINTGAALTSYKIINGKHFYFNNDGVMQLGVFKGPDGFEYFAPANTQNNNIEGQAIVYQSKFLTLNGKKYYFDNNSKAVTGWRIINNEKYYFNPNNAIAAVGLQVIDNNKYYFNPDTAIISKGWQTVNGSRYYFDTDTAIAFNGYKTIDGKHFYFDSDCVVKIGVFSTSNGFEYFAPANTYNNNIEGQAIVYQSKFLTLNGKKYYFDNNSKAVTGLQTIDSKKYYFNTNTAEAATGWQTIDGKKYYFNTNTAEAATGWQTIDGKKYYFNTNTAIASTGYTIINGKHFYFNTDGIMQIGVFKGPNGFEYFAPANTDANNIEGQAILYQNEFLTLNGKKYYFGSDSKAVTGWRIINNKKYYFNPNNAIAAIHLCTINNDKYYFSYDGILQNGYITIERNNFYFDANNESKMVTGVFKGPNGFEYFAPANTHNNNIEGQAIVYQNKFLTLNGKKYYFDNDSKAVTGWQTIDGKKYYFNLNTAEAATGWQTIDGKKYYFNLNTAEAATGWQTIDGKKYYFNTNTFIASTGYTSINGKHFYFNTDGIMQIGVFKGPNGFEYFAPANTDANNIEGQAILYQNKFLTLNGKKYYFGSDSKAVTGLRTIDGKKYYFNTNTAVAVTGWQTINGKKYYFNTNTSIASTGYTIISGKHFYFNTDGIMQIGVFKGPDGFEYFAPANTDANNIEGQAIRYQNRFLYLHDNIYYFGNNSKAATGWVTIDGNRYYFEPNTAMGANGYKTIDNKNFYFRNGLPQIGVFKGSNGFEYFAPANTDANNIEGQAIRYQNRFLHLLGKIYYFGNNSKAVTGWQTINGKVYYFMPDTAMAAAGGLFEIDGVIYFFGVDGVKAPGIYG
# Toxin B [2] = biological target: T1, Toxin B (Clostridioides difficile, UniProt P18177); experiment: Inhibition of C-terminal 6-His tagged recombinant Clostridium difficile toxin B glucosyltransferase domain assessed as reduction in UDP-glucose hydrolysis activity using UDP-glucose substrate and ADP Alexa633 tracer incubated for 3 hrs by fluorescence polarization assay
# T1 sequence (P18177 whole entry, the tested form may be a part): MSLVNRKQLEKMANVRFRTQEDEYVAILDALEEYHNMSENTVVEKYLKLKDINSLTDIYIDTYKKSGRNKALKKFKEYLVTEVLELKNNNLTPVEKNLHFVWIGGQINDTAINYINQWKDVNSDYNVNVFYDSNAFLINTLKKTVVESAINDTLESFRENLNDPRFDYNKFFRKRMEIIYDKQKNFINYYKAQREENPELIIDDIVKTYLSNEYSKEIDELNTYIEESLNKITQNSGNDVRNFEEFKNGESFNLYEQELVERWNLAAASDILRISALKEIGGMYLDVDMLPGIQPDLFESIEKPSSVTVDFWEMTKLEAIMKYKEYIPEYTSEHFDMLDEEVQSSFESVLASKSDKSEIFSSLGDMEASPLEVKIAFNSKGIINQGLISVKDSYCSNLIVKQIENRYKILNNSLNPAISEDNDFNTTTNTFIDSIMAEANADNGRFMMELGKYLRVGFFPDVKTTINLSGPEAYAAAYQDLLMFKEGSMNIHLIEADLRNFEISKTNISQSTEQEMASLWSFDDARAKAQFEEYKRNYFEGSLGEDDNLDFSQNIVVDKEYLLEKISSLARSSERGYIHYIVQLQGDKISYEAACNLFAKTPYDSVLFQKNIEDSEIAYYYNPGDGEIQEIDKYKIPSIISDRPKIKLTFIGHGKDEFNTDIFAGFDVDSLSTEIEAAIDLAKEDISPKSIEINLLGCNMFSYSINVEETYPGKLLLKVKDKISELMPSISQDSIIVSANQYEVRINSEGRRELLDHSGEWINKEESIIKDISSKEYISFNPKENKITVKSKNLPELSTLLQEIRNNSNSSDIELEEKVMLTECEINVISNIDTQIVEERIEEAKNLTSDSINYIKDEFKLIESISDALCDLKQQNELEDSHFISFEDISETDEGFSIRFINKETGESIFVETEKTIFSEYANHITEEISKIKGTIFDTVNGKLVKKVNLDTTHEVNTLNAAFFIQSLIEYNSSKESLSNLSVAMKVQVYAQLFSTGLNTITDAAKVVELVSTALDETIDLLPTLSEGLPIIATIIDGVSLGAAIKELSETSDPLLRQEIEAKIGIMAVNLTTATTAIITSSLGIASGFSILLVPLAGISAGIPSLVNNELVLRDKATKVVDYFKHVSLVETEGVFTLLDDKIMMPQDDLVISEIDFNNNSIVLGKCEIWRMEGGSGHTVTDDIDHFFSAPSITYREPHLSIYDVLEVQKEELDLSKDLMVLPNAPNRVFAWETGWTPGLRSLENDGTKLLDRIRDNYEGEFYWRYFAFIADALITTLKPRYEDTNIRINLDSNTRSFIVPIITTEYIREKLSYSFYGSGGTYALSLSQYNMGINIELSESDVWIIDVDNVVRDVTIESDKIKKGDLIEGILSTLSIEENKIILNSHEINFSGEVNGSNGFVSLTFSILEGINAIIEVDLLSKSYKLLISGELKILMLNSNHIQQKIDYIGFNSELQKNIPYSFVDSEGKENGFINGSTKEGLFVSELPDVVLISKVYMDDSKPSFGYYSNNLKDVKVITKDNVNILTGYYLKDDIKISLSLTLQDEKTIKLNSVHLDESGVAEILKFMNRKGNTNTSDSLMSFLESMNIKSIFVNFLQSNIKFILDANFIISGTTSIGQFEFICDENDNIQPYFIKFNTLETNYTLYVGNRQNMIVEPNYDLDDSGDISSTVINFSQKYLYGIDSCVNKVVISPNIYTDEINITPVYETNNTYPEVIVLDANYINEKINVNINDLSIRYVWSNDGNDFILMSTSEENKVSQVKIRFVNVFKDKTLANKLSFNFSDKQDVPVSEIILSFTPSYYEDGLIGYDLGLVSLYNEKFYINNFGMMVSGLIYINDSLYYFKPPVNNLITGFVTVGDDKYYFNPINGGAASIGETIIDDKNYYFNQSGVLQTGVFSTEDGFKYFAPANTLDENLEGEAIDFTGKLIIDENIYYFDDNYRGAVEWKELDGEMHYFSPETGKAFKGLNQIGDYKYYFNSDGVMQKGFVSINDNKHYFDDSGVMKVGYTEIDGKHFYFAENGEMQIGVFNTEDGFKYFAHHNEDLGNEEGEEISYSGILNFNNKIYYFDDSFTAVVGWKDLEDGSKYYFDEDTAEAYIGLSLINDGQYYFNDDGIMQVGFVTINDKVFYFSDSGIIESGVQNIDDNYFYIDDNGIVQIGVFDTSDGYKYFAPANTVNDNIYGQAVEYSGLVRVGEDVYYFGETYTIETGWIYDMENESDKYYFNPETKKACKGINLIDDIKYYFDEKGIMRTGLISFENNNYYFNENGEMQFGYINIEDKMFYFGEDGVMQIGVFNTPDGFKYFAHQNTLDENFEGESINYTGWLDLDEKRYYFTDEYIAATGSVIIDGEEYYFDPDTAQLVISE
# [3] = Metabolic stability in mouse liver microsomes assessed as parent compound remaining after 15 mins; format: ADME, Microsome; settings: read-out: Stability
# Toxin B [4] = biological target: T1, Toxin B; experiment: Inhibition of Clostridium difficile toxin B […] CHO cells assessed as reduction in caspase 3/7 activation pre-incubated for 1 hr before TcdB addition by luminescence based assay; format: cell-based
# [5] = Metabolic stability in mouse plasma assessed as parent compound remaining after 2 hrs; format: ADME, cell-free
# How it was run: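 Compound incubated in mouse plasma for 2 h. Parent compound remaining was measured, and the carboxylic acid hydrolysis product was also monitored.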
smiles,measurement,setting,value
Cc1cnc(NC(=O)c2ccc(CN3C(=O)c4ccc(Cl)cc4NC(=O)[C@H]3Cc3ccccn3)cc2Cl)nc1,remaining at 0.25 h,[1],79%
same,IC50,Toxin A,1500 nM
same,IC50,Toxin B [2],4 nM
same,remaining at 0.25 h,[3],33%
same,IC50,Toxin B [4],130 nM
Cc1cc(CN2C(=O)c3ccc(Cl)cc3NC(=O)[C@H]2Cc2ccccn2)ccc1C(=O)Nc1ccc(C#N)cn1,remaining at 0.25 h,[1],90%
same,IC50,Toxin B [2],3 nM
same,remaining at 0.25 h,[3],70%
same,IC50,Toxin B [4],78 nM
COc1cc(CN2C(=O)c3ccc(Cl)cc3NC(=O)[C@H]2Cc2ccccn2)ccc1C(=O)Nc1ccc(F)cn1,remaining at 0.25 h,[1],94%
same,IC50,Toxin A,17000 nM
same,IC50,Toxin B [2],14 nM
same,remaining at 0.25 h,[3],67%
same,IC50,Toxin B [4],1100 nM
O=C(Nc1ccc(F)cn1)c1ccc(CN2C(=O)c3ccc(Cl)cc3NC(=O)[C@H]2Cc2ccccn2)cc1Cl,remaining at 0.25 h,[1],88%
same,IC50,Toxin A,1800 nM
same,IC50,Toxin B [2],4 nM
same,remaining at 0.25 h,[3],69%
same,IC50,Toxin B [4],130 nM
COc1cnc(NC(=O)c2ccc(CN3C(=O)c4ccc(Cl)cc4NC(=O)[C@H]3Cc3ccccn3)cc2)nc1,Stability,[5]; 2 h,Unstable
same,IC50,Toxin B [4],3 nM
COc1ccc(NC(=O)c2ccc(CN3C(=O)c4ccc(Cl)cc4NC(=O)[C@H]3Cc3ccccn3)cc2OC)nc1,remaining at 0.25 h,[1],78%
same,IC50,Toxin A,1100 nM
same,IC50,Toxin B [2],5 nM
same,remaining at 0.25 h,[3],71%
same,IC50,Toxin B [4],130 nM
Cc1cnc(NC(=O)c2ccc(CN3C(=O)c4ccc(Cl)cc4NC(=O)[C@H]3Cc3ccccn3)cc2Cl)cn1,remaining at 0.25 h,[1],81%
same,IC50,Toxin A,2100 nM
same,IC50,Toxin B [2],9 nM
same,remaining at 0.25 h,[3],79%
same,IC50,Toxin B [4],220 nM
Cc1cc(CN2C(=O)c3ccc(Cl)cc3NC(=O)[C@H]2Cc2ccccn2)ccc1C(=O)Nc1ccc(F)cn1,remaining at 0.25 h,[1],85%
same,IC50,Toxin A,860 nM
same,IC50,Toxin B [2],8 nM
same,remaining at 0.25 h,[3],60%
same,IC50,Toxin B [4],62 nM
O=C(c1ccc(CN2C(=O)c3ccc(Cl)cc3NC(=O)[C@H]2Cc2ccccn2)cc1)c1cccn2ccnc12,remaining at 0.25 h,[1],44%
same,IC50,Toxin A,8100 nM
same,IC50,Toxin B [2],8 nM
same,remaining at 0.25 h,[3],27%
same,IC50,Toxin B [4],660 nM
COc1cnc(NC(=O)c2ccc(CN3C(=O)c4ccc(Cl)cc4NC(=O)[C@H]3Cc3ccccn3)cc2C)nc1,remaining at 0.25 h,[1],82%
same,IC50,Toxin A,690 nM
same,IC50,Toxin B [2],4 nM
same,remaining at 0.25 h,[3],39%
same,IC50,Toxin B [4],29 nM
COc1ccc(NC(=O)c2ccc(CN3C(=O)c4ccc(Cl)cc4NC(=O)[C@H]3Cc3ccccn3)cc2Cl)nc1,remaining at 2 h,[5]; read-out: Stability,100%
same,remaining at 0.25 h,[1],100%
same,IC50,Toxin A,760 nM
same,IC50,Toxin B [2],5 nM
same,remaining at 0.25 h,[3],71%
same,IC50,Toxin B [4],61 nM
COc1cc(CN2C(=O)c3ccc(Cl)cc3NC(=O)[C@H]2Cc2ccccn2)ccc1C(=O)Nc1ccc(C)cn1,remaining at 0.25 h,[1],62%
same,IC50,Toxin A,11000 nM
same,IC50,Toxin B [2],9 nM
same,remaining at 0.25 h,[3],49%
same,IC50,Toxin B [4],1900 nM
Cc1ccc(NC(=O)c2ccc(CN3C(=O)c4ccc(Cl)cc4NC(=O)[C@H]3Cc3ccccn3)cc2C)nc1,remaining at 0.25 h,[1],61%
same,IC50,Toxin A,860 nM
same,IC50,Toxin B [2],7 nM
same,remaining at 0.25 h,[3],31%
same,IC50,Toxin B [4],61 nM
COc1ccc(NC(=O)c2ccc(CN3C(=O)c4ccc(Cl)cc4NC(=O)[C@H]3Cc3ccccn3)cc2C)nc1,remaining at 0.25 h,[1],68%
same,IC50,Toxin A,480 nM
same,IC50,Toxin B [2],10 nM
same,remaining at 0.25 h,[3],51%
same,IC50,Toxin B [4],71 nM
COc1cc(CN2C(=O)c3ccc(Cl)cc3NC(=O)[C@H]2Cc2ccccn2)ccc1C(=O)Nc1ccc(C(F)(F)F)cn1,remaining at 0.25 h,[1],100%
same,IC50,Toxin A,31000 nM
same,IC50,Toxin B [2],41 nM
same,remaining at 0.25 h,[3],83%
same,IC50,Toxin B [4],660 nM
Cc1cccc(C(=O)c2ccc(CN3C(=O)c4ccc(Cl)cc4NC(=O)[C@H]3Cc3ccccn3)cc2)n1,remaining at 0.25 h,[1],25%
same,IC50,Toxin B [2],340 nM
same,remaining at 0.25 h,[3],3%
Cn1cnc(C(=O)c2ccc(CN3C(=O)c4ccc(Cl)cc4NC(=O)[C@H]3Cc3ccccn3)cc2)c1,remaining at 0.25 h,[1],44%
same,IC50,Toxin A,> 100000 nM
same,IC50,Toxin B [2],230 nM
same,remaining at 0.25 h,[3],16%
same,IC50,Toxin B [4],> 100000 nM
O=C(O)c1ccc(CN2C(=O)c3ccc(Cl)cc3NC(=O)[C@H]2Cc2ccccn2)cc1,IC50,Toxin B [2],180 nM
